According to ChEMBL document CHEMBL1138476 (J Med Chem, 2009):

Key:
[1] = target: T1, Corticotropin-releasing factor receptor 1 (Rattus norvegicus, UniProt P35353); test: Displacement of [125I]Tyro-rat/human CRF from CRF1 receptor in rat cortical membrane by gamma counting; format: cell membranes
T1 sequence (P35353 whole entry): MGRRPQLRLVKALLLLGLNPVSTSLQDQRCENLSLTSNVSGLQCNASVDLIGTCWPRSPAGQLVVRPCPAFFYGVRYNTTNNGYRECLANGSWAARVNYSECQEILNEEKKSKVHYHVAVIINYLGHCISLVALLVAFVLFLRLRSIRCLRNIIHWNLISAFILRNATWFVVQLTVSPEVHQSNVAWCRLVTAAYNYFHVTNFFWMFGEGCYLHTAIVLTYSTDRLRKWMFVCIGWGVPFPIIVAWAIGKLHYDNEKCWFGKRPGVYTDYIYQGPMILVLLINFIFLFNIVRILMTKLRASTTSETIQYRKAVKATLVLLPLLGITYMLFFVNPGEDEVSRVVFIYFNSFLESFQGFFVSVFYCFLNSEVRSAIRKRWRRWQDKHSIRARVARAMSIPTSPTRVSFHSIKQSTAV
Procedure, shortened: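 Binding to CRF receptors in rat cortical homogenate.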

[2] = AUC in Beagle dog at 1 mg/kg, po by cassette dosing; format: ADME, organism-based, Canis lupus familiaris; set-up: dose 1 mg/kg, route oral; conditions: plasma
[3] = Cmax in Beagle dog at 1 mg/kg, po by cassette dosing; format: ADME, organism-based, Canis lupus familiaris; set-up: dose 1 mg/kg, route oral; conditions: in vivo
[4] = Half life in Beagle dog at 1 mg/kg, po by cassette dosing; format: ADME, organism-based, Canis lupus familiaris; set-up: dose 1 mg/kg, route oral; conditions: in vivo
Rattus norvegicus [5] = test: Effect on gastrointestinal motility in fasted Sprague-Dawley rat assessed as distance of charcoal moved from stomach to cecum at 3 mg/kg, po (RVb= 42.1+/-1.8 %)
Rattus norvegicus [6] = test: Effect on gastrointestinal motility in fasted Sprague-Dawley rat assessed as distance of charcoal moved from stomach to cecum at 0.3 mg/kg, ip (RVb= 38.4+/-3.8 %); format: functional, Caecum; conditions: route intraperitoneal
Rattus norvegicus [7] = test: Toxicity in rat assessed as total distance traveled at 3 mg/kg, po after 1 hr by spontaneous locomotor test; format: organism-based; set-up: dose 3 mg/kg, route oral; conditions: in vivo
Procedure, shortened: (§1)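 Rat spontaneous locomotor activity test with oral dosing in 0.25% Methocel 1 h before testing, at doses up to 100 mg/kg. Values are mean ± SEM, with N rats per group, compared with the vehicle (zero-dose) group.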

Rattus norvegicus [8] = test: Toxicity in rat assessed as total distance traveled at 10 mg/kg, po after 1 hr by spontaneous locomotor test; format: functional; procedure, shortened: as §1
Rattus norvegicus [9] = test: Toxicity in rat assessed as total distance traveled at 30 mg/kg, po after 1 hr by spontaneous locomotor test; format: functional; procedure, shortened: as §1
Rattus norvegicus [10] = test: Toxicity in rat assessed as total distance traveled at 100 mg/kg, po after 1 hr by spontaneous locomotor test; format: organism-based; set-up: dose 100 mg/kg, route oral; conditions: in vivo; procedure, shortened: as §1
Rattus norvegicus [11] = test: Toxicity in rat assessed as time spent on rotarod at 3 mg/kg, po after 1 hr by rotarod test; format: organism-based; set-up: dose 3 mg/kg, route oral; conditions: in vivo
Procedure, shortened: (§2)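 Rats, n = 8 per dose, dosed po in 0.25% Methocel 1 h before testing, at 0, 1.0, 3.0, 10, 30 and 100 mg/kg. Read-out is time on rotorod (s), mean ± SEM, compared with the vehicle (zero-dose) group.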

Rattus norvegicus [12] = test: Toxicity in rat assessed as time spent on rotarod at 10 mg/kg, po after 1 hr by rotarod test; format: organism-based; set-up: dose 10 mg/kg, route oral; conditions: in vivo; procedure, shortened: as §2
Rattus norvegicus [13] = test: Toxicity in rat assessed as time spent on rotarod at 30 mg/kg, po after 1 hr by rotarod test; format: organism-based; set-up: dose 30 mg/kg, route oral; conditions: in vivo; procedure, shortened: as §2

Row | Compound | IC50 [1] | further results
1 | COCCN(CCOC)c1nc(C)nc2c(-c3cnc(N(C)C)cc3C)c(C)nn12 | 91.9 nM | 
2 | CCN(CC)c1nc(C)nc2c(-c3cnc(OC)cc3C)c(C)nn12 | 14.5 nM | 
3 | CCC(CC)Nc1nc(C)nc2c(-c3cnc(OC)cc3C)c(C)nn12 | 3 nM | 
4 | CCCCN(CCC)c1nc(C)nc2c(-c3ccc(OC)nc3C)c(C)nn12 | 2.4 nM | 
5 | CCCN(C)c1nc(C)nc2c(-c3ccc(OC)nc3C)c(C)nn12 | 17.6 nM | 
6 | CCCCN(C)c1nc(C)nc2c(-c3ccc(OC)nc3C)c(C)nn12 | 8.1 nM | 
7 | COCCN(CCOC)c1nc(C)nc2c(-c3cnc(OC)cc3C)c(C)nn12 | 23.8 nM | 
8 | CCCCN(CC)c1nc(C)nc2c(-c3ccc(OC)nc3C)c(C)nn12 | 4.9 nM | 
9 | COCCN(CCOC)c1nc(C)nc2c(-c3ccc(OC)nc3C)c(C)nn12 | 8.5 nM | AUC [2]: 1.47 µM·h; Cmax [3]: 275 nM; half-life [4]: 10.3 h
10 | COCCNc1nc(C)nc2c(-c3c(C)cc(N(C)C)nc3C)c(C)nn12 | > 10000 nM | 
11 | COCCN(CC1CC1)c1nc(C)nc2c(-c3ccc(OC)nc3C)c(C)nn12 | 3.1 nM | AUC [2]: 1.73 µM·h; Cmax [3]: 314 nM; half-life [4]: 11.4 h
12 | CCCN(CC1CC1)c1nc(C)nc2c(-c3ccc(OC)nc3C)c(C)nn12 | 1.6 nM | 
13 | CCC(CC)Nc1nc(C)nc2c(-c3ccc(OC)nc3C)c(C)nn12 | 3.1 nM | 
14 | CCC(CC)Nc1nc(C)nc2c(-c3cnc(N(C)C)cc3C)c(C)nn12 | 24.8 nM | 
15 | CCN(CC)c1nc(C)nc2c(-c3cnc(N(C)C)cc3C)c(C)nn12 | 13.8 nM | 
16 | CN1[C@@H]2CC[C@H]1C[C@@H](OC(=O)C(CO)c1ccccc1)C2 (mixture of isomers) [ATROPINE] |  | Activity (Rattus norvegicus [5]): 27.5%
17 | C[N+](C)(C)CCOC(N)=O.[Cl-] [CARBACHOL] |  | Activity (Rattus norvegicus [6]): 55.8%
18 | CNC1=Nc2ccc(Cl)cc2C(c2ccccc2)=[N+]([O-])C1 [CHLORDIAZEPOXIDE] |  | Activity (Rattus norvegicus [7]): 4624 cm; Activity (Rattus norvegicus [8]): 3981 cm; Activity (Rattus norvegicus [9]): 2162 cm; Activity (Rattus norvegicus [10]): 1062 cm; Time (Rattus norvegicus [11]): 227 s; Time (Rattus norvegicus [12]): 128 s; Time (Rattus norvegicus [13]): 114 s
